Published values pooled from the literature.
Each line is one published result; the experiments were not run side by side.
PIK3CA: Phosphatidylinositol 4,5-bisphosphate 3-kinase catalytic subunit alpha isoform (PIK3CA, Homo sapiens, UniProt P42336)
PIK3CA I800L: Phosphatidylinositol 4,5-bisphosphate 3-kinase catalytic subunit alpha isoform (PIK3CA, Homo sapiens, UniProt P42336, I800L)
PIK3CA M1043I: Phosphatidylinositol 4,5-bisphosphate 3-kinase catalytic subunit alpha isoform (PIK3CA, Homo sapiens, UniProt P42336, M1043I)
PIK3CA H1047L: Phosphatidylinositol 4,5-bisphosphate 3-kinase catalytic subunit alpha isoform (PIK3CA, Homo sapiens, UniProt P42336, H1047L)
PIK3CA E545A: Phosphatidylinositol 4,5-bisphosphate 3-kinase catalytic subunit alpha isoform (PIK3CA, Homo sapiens, UniProt P42336, E545A)
PIK3CA C420R: Phosphatidylinositol 4,5-bisphosphate 3-kinase catalytic subunit alpha isoform (PIK3CA, Homo sapiens, UniProt P42336, C420R)
PIK3CA E545K: Phosphatidylinositol 4,5-bisphosphate 3-kinase catalytic subunit alpha isoform (PIK3CA, Homo sapiens, UniProt P42336, E545K)
PIK3CA Q546K: Phosphatidylinositol 4,5-bisphosphate 3-kinase catalytic subunit alpha isoform (PIK3CA, Homo sapiens, UniProt P42336, Q546K)

CC(=O)c1c(NS(C)(=O)=O)c2cc(-c3ccc(Cl)cc3)c(-c3ccc(Cl)cc3Cl)nc2n(C)c1=O  remaining binding (PIK3CA; cell-free assay; competition with immobilised ligand; 1 µM): 100%
O=C(c1ccc(Nc2ncc(Cl)c(-c3ccc(Cl)s3)n2)cc1)N1CCC(N2CCCC2)CC1  remaining binding (PIK3CA I800L; binding; competition with immobilised ligand; 1 µM): 92%
O=C(O)c1cc(-c2ccc(C3CCNCC3)cc2)c2ccc(-c3ccc(C(F)(F)F)cc3)cc2c1  remaining binding (PIK3CA M1043I; cell-free assay; competition with immobilised ligand; 1 µM): 100%
O=C(NCCCN1CCOCC1)c1ccc(Nc2ncc(Cl)c(-c3ccc(Cl)s3)n2)cc1  remaining binding (PIK3CA H1047L; binding; competition with immobilised ligand; 1 µM): 100%
C[C@@]1(Cc2ccc(C#N)cc2)C(=O)N(c2cc(Cl)cc(Cl)c2)c2ncc(C(=O)NC3(c4nc(C5CCC5)no4)CC3)n21  remaining binding (PIK3CA E545A; cell-free assay; competition with immobilised ligand; 1 µM): 100%
c1cnn2ncc(-c3ccnc(N4CCC45COC5)n3)c2c1  remaining binding (PIK3CA H1047L; binding; 1 µM): 62%
COc1cnc(Nc2cccc(S(N)(=O)=O)c2)nc1N1CCN(c2ccccc2)CC1  remaining binding (PIK3CA H1047L; binding; competition with immobilised ligand; 1 µM): 81%
O=C(c1ccc(Nc2ncc(Cl)c(-c3cc4ccccc4s3)n2)cc1)N1CCC(N2CCCC2)CC1  remaining binding (PIK3CA E545A; binding; competition with immobilised ligand; 1 µM): 99%
F[C@@H]1CCN(c2nccc(-c3cnn4ncccc34)n2)C1  remaining binding (PIK3CA C420R; binding; 1 µM): 90%
CN1CCN(c2ccc(Nc3nccc(-c4ccccc4)n3)cc2C(F)(F)F)CC1  remaining binding (PIK3CA E545K; binding; 10 µM): 68%
O=C(Nc1c[nH]nc1C(=O)NC1CCNCC1)c1cc(F)cc(F)c1  remaining binding (Phosphatidylinositol 4,5-bisphosphate 3-kinase catalytic subunit alpha isoform (PIK3CA, Homo sapiens, UniProt P42336, E542K); binding; competition with immobilised ligand; 1 µM): 88%
CCS(=O)(=O)c1cc2cc(C[C@@](O)(CC(C)(C)c3ccc(F)cc3C(N)=O)C(F)(F)F)[nH]c2cn1  remaining binding (PIK3CA M1043I; cell-free assay; competition with immobilised ligand; 1 µM): 99%
CN(CCCC(F)(F)F)c1nccc(-c2cnn3ncccc23)n1  remaining binding (PIK3CA Q546K; binding; 1 µM): 69%
FC(F)(F)c1ccc2c(c1)nc(-c1cccnc1)n2C1CC1  remaining binding (PIK3CA C420R; cell-free assay; competition with immobilised ligand; 1 µM): 92%
CN(C)c1ncc(F)c(-c2cnn3ncccc23)n1  remaining binding (PIK3CA E545A; binding; 1 µM): 59%
O=C(c1ccc(Nc2nccc(-c3cc4ccccc4s3)n2)cc1)N1CCC(N2CCCC2)CC1  remaining binding (PIK3CA; binding; competition with immobilised ligand; 1 µM): 100%
CNC(=O)[C@@H]1CC[C@@H](n2c(-c3ccc4cnccc4c3)nc3ccc(C(=O)NCc4cccc(C(N)=O)c4)cc32)C1  remaining binding (PIK3CA H1047L; binding; competition with immobilised ligand; 1 µM): 100%
C[C@@H](c1ccc(-n2cnc3c(N)ncnc32)cc1)N1CCc2nn(C)c(Cc3ccccc3)c2C1=O  remaining binding (PIK3CA M1043I; binding; competition with immobilised ligand; 0.1 µM): 89%
Nc1ncc2c(n1)-c1c([nH]c3ccc(C#CC4CC4)cc13)CCCC2  remaining binding (PIK3CA E545K; binding; competition with immobilised ligand; 1 µM): 100%
N[C@H]1CCN(c2nccc(-c3cnn4ncccc34)n2)C1  remaining binding (PIK3CA H1047L; binding; 1 µM): 75%
CN1CCN(c2ccc(Nc3nccc(-c4cccc([N+](=O)[O-])c4)n3)cc2C(F)(F)F)CC1  remaining binding (PIK3CA E545K; binding; 10 µM): 36%
COc1ncc2cc3ccccc3nc2c1C#N  remaining binding (PIK3CA H1047L; cell-free assay; competition with immobilised ligand; 5 µM): 98%
O=C(NCCCN1CCOCC1)c1ccc(Nc2nccc(-c3cc4ccccc4s3)n2)cc1  remaining binding (PIK3CA E545A; binding; competition with immobilised ligand; 1 µM): 84%
CNCc1ccccc1-c1csc([C@H](C)Nc2nc(C)nc3cc(OC)c(OC)cc23)c1  remaining binding (PIK3CA M1043I; cell-free assay; competition with immobilised ligand; 1 µM): 100%
CCN1CCN(Cc2ccc(C(=O)Nc3ccc(C)c(Oc4ccc5c(c4)CC(=O)N5)c3)cc2C(F)(F)F)CC1  remaining binding (PIK3CA I800L; binding; competition with immobilised ligand; 1 µM): 95%
COCCOc1nc(-c2ccc(Cl)nc2)nc2c1CN(C(=O)c1ncn3ccccc13)CC2  remaining binding (PIK3CA M1043I; cell-free assay; competition with immobilised ligand; 0.1 µM): 88%
Cc1cnn2ncc(-c3ccnc(N(C)C)n3)c2c1  remaining binding (PIK3CA C420R; binding; 1 µM): 100%
COc1cnc(Nc2cccc(S(N)(=O)=O)c2)nc1N1CCN(c2ccccc2)C(=O)C1  remaining binding (PIK3CA Q546K; binding; competition with immobilised ligand; 1 µM): 100%
O=C(NCC1CCOCC1)c1n[nH]cc1NC(=O)c1c(F)cccc1F  remaining binding (PIK3CA E545A; binding; competition with immobilised ligand; 1 µM): 100%
C[C@H](NC(=O)c1cnc2n1[C@](C)(Cc1ccc(C#N)cc1)C(=O)N2c1cc(Cl)c(F)c(Cl)c1)C(=O)NC1(c2ccccn2)CC1  remaining binding (PIK3CA H1047L; cell-free assay; competition with immobilised ligand; 1 µM): 81%
c1cncc(-c2cccc(Nc3nccc(NC4CCCCC4)n3)c2)c1  remaining binding (PIK3CA I800L; binding; competition with immobilised ligand; 10 µM): 77%
CC1CCCN1c1nccc(-c2cnn3ncccc23)n1 (centres unmarked)  remaining binding (PIK3CA Q546K; binding; 1 µM): 42%
Cc1cnc(Nc2ccc(C(=O)N3CCC(N4CCCC4)CC3)cc2)nc1-c1cc2ccccc2s1  remaining binding (PIK3CA M1043I; binding; competition with immobilised ligand; 1 µM): 74%
C[C@@H]1CCN(c2nccc(-c3cnn4ncccc34)n2)C1  remaining binding (PIK3CA Q546K; binding; 1 µM): 79%
C=CC(=O)N1CCC(C(=O)NCC(=O)N2CCN(c3nc(-c4cnc(N)nc4C(F)F)nc(N4CCOCC4)n3)CC2)CC1  remaining binding (PIK3CA H1047L; binding; competition with immobilised ligand; 1 µM): 0.45%
